Measured values gathered from unrelated publications.
Each line is one published result; the experiments were not run side by side.
ALK L1196M: ALK tyrosine kinase receptor (ALK, Homo sapiens, UniProt Q9UM73, L1196M)
ALK: ALK tyrosine kinase receptor (ALK, Homo sapiens, UniProt Q9UM73)

C[C@@]1(Cc2ccc(C#N)cc2)C(=O)N(c2cc(Cl)cc(Cl)c2)c2ncc(C(=O)NC3(c4nc(C5CCC5)no4)CC3)n21
remaining binding (ALK L1196M; cell-free assay, competition with immobilised ligand; 1 µM): 100%

CCN(CC)c1ccc(C2=NNC(=O)CC2C)cc1[N+](=O)[O-] (stereo not shown)
remaining activity (ALK; enzyme activity, inhibitor; 10 µM): 110%

Nc1ncnc2occ(-c3ccc(NC(=O)Nc4cc(C(F)(F)F)ccc4F)cc3)c12
remaining signal (ALK; cell-free assay; 20 µM): 0.3%

c1cnn2ncc(-c3ccnc(N4CCC45COC5)n3)c2c1
remaining binding (ALK; binding; 1 µM): 78%

CNC(=O)c1cc(Oc2ccc(NC(=O)Nc3ccc(Cl)c(C(F)(F)F)c3)cc2)ccn1
inhibition (ALK; enzyme activity, inhibitor; 10 µM): 45%

CCCS(=O)(=O)Nc1ccc(F)c(C(=O)c2c[nH]c3ncc(-c4ccc(Cl)cc4)cc23)c1F
inhibition (ALK; enzyme activity, inhibitor; 1 µM): < 10%

CNCc1ccc(-c2cc(-c3nc(-c4ccc(S(=O)(=O)C(C)C)cc4)cnc3N)on2)cc1
inhibition (ALK; enzyme activity, inhibitor; 0.4 µM): 2%

CCN(CC)CCNC(=O)c1c(C)[nH]c(/C=C2\C(=O)Nc3ccc(F)cc32)c1C
remaining activity (ALK; enzyme activity, inhibitor; 0.1 µM): 73%

N#CC1(c2ccccn2)CCN(Cc2cc(C(=O)N3CCCC3)c(=O)n3ccccc23)CC1
remaining binding (ALK; cell-free assay, competition with immobilised ligand; 1 µM): 100%

COc1cc2ncnc(Nc3ccc(Oc4ccccc4)c(C)c3C)c2cc1OC
inhibition (ALK; enzyme activity, inhibitor; 1 µM): -3%

COc1cc2nccc(Oc3ccc(NC(=O)c4c5n(n(-c6ccc(F)cc6)c4=O)CCCC5)cc3)c2cc1OC
inhibition (ALK; enzyme activity, inhibitor; 0.1 µM): -23%

Cn1nc(C(=O)NCc2ccc(C(=O)O)cc2)cc1-c1ccc2[nH]ccc2c1
remaining binding (ALK L1196M; cell-free assay, competition with immobilised ligand; 0.1 µM): 100%

C[C@H]1CCN(c2nccc(-c3cnn4ncccc34)n2)C1
remaining binding (ALK L1196M; binding; 1 µM): 100%

Nc1cnc(N2CCc3cc(S(=O)(=O)Nc4c(F)cc(Cl)cc4F)cc(N4CCCC4=O)c32)nc1
remaining binding (ALK tyrosine kinase receptor (ALK, Homo sapiens, UniProt Q9UM73, C1156Y); cell-free assay, competition with immobilised ligand; 1 µM): 100%

CN(c1nccc(-c2cnn3ncccc23)n1)C1CC1
remaining binding (ALK; binding; 1 µM): 100%

O=C(O)c1cc(-c2ccc(C3CCNCC3)cc2)c2ccc(-c3ccc(C(F)(F)F)cc3)cc2c1
remaining binding (ALK; cell-free assay, competition with immobilised ligand; 1 µM): 100%

O=C1Nc2ccc(Cl)cc2C1=Cc1cc(Cl)c(O)c(Cl)c1
remaining signal (ALK; cell-free assay; 0.5 µM): 65.8%

Cc1noc([C@H]2C[C@@H](c3ccc(C(F)(F)F)cc3)CN(C(=O)N3CCS(=O)(=O)C3)C2)n1
remaining binding (ALK L1196M; cell-free assay, competition with immobilised ligand; 1 µM): 100%

CC/C(=N\NC(=O)NCc1cccc(O)c1)c1ccc(O)c(C)c1O
inhibition (ALK tyrosine kinase receptor (ALK, Homo sapiens, UniProt Q9UM73, G1202R); enzyme activity, inhibitor; 0.1 µM): -1.5%
